Calls of active or inactive are those of the source. The rule behind the calls is not given here.
Key:
N1E-115 = assay: Blockade of voltage-gated sodium channel in mouse N1E-115 cells assessed as stimulation at 100 umol at -90 mV holding potential by whole-cell patch clamp electrophysiological assay relative to control; assay type: cell-based
Method in brief: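 Whole-cell patch clamp with borosilicate glass electrodes on single cultured N1E-115 neuroblastoma cells. Compound at 100 µmol, holding potential -90 mV. Voltage-dependent sodium current expressed as % of control stimulation (no compound). Results from 5–8 cells averaged with SEM; significance by Student's t-test.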

Mus musculus [1] = organism: Mus musculus; assay: Protective index, ratio of TD50 for neurotoxicity in mouse to ED50 for inhibition of maximal electroshock-induced seizures in mouse; assay type: functional
[2] = Neurotoxicity in po dosed rat assessed as neurological deficit […]; assay type: toxicity, organism-based; settings: in vivo
Method in brief: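 Rats dosed orally with a suspension in 0.5% methylcellulose. Neurological deficit judged by ataxia and loss of placing response and muscle tone.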

[3] = Neurotoxicity in ip dosed mouse assessed as inability to maintain equilibrium on rotarod by rotarod test; assay type: toxicity, organism-based; settings: in vivo
Method in brief: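 Mice dosed ip with a suspension in 0.5% methylcellulose, then placed on a 1 inch knurled plastic rod rotating at 6 rpm. Toxicity = failure to keep equilibrium for at least 1 min in each of three trials.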

Rattus norvegicus [4] = assay: Anticonvulsant activity in po dosed rat assessed as protection against maximal electric shock-induced seizures; assay type: functional
Rattus norvegicus [5] = organism: Rattus norvegicus; assay: Protective index, ratio of TD50 for neurotoxicity in rat to ED50 for inhibition of maximal electroshock-induced seizures in rat; assay type: functional
Mus musculus [6] = assay: Anticonvulsant activity in ip dosed mouse assessed as protection against maximal electric shock-induced seizures; assay type: functional; settings: Mus musculus, ip; read-out: ED50
Mus musculus [7] = assay: Anticonvulsant activity in mouse assessed as protection against maximal electric shock-induced seizures at 300 mg/kg, ip after 4 hrs; assay type: functional, organism-based; set-up: dose 300 mg/kg
Method in brief: (§1)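 Phase I maximal electroshock screen in mice. Compound given ip as a suspension in 0.5% methylcellulose at 30, 100 or 300 mg/kg, tested at 30 min and 4 h. Small groups (1–8); result is number protected/number tested.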

Mus musculus [8] = assay: Anticonvulsant activity against subcutaneous pentylenetetrazole-induced seizures in mouse at 300 mg/kg, ip after 4 hrs; assay type: functional, organism-based; set-up: dose 300 mg/kg
Method in brief: (§2)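 Phase I screen in mice. Compound given ip as a suspension in 0.5% methylcellulose, read at 30 min and 4 h. Pentylenetetrazole 85 mg/kg in 0.9% NaCl was injected sc into the posterior midline and animals watched ≥30 min. Protection meant no clonic spasm lasting ≥5 s. Groups of 1–8 animals; result is protected/tested.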

Mus musculus [9] = assay: Anticonvulsant activity in mouse assessed as protection against maximal electric shock-induced seizures at 300 mg/kg, ip after 0.5 hrs; assay type: functional, organism-based; set-up: dose 300 mg/kg; method in brief: as §1
Mus musculus [10] = assay: Anticonvulsant activity against subcutaneous pentylenetetrazole-induced seizures in mouse at 30 mg/kg, ip after 4 hrs; assay type: functional, organism-based; set-up: dose 30 mg/kg; method in brief: as §2
Mus musculus [11] = assay: Anticonvulsant activity against subcutaneous pentylenetetrazole-induced seizures in mouse at 300 mg/kg, ip after 0.5 hrs; assay type: functional, organism-based; set-up: dose 300 mg/kg; method in brief: as §2
Mus musculus [12] = assay: Neurotoxicity in mouse assessed as inability to maintain equilibrium on rotarod at 100 mg/kg, ip after 0.5 hrs by rotarod test; assay type: toxicity, organism-based; set-up: dose 100 mg/kg, route intraperitoneal; settings: in vivo
Method in brief: (§3)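 Drug given ip to mice as a suspension in 0.5% methylcellulose. At the stated time after dosing, each mouse was placed on a 1 inch knurled rod turning at 6 rpm. Neurotoxicity = inability to stay balanced at least 1 min in each of three trials. Scored as animals toxic/animals tested in small groups.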

Mus musculus [13] = assay: Neurotoxicity in mouse assessed as inability to maintain equilibrium on rotarod at 30 mg/kg, ip after 0.5 hrs by rotarod test; assay type: toxicity, organism-based; set-up: dose 30 mg/kg, route intraperitoneal; settings: in vivo; method in brief: as §3
Mus musculus [14] = assay: Anticonvulsant activity in mouse assessed as protection against maximal electric shock-induced seizures at 100 mg/kg, ip after 4 hrs; assay type: functional, organism-based; set-up: dose 100 mg/kg; method in brief: as §1
Mus musculus [15] = assay: Neurotoxicity in mouse assessed as inability to maintain equilibrium on rotarod at 100 mg/kg, ip after 4 hrs by rotarod test; assay type: toxicity, organism-based; set-up: dose 100 mg/kg, route intraperitoneal; settings: in vivo; method in brief: as §3
Mus musculus [16] = assay: Anticonvulsant activity against subcutaneous pentylenetetrazole-induced seizures in mouse at 100 mg/kg, ip after 4 hrs; assay type: functional, organism-based; set-up: dose 100 mg/kg; method in brief: as §2
Mus musculus [17] = assay: Anticonvulsant activity in mouse assessed as protection against maximal electric shock-induced seizures at 30 mg/kg, ip after 0.5 hrs; assay type: functional, organism-based; set-up: dose 30 mg/kg; method in brief: as §1
Mus musculus [18] = assay: Anticonvulsant activity against subcutaneous pentylenetetrazole-induced seizures in mouse at 30 mg/kg, ip after 0.5 hrs; assay type: functional, organism-based; set-up: dose 30 mg/kg; method in brief: as §2
Mus musculus [19] = assay: Neurotoxicity in mouse assessed as inability to maintain equilibrium on rotarod at 300 mg/kg, ip after 4 hrs by rotarod test; assay type: toxicity, organism-based; set-up: dose 300 mg/kg, route intraperitoneal; settings: in vivo; method in brief: as §3
Mus musculus [20] = assay: Neurotoxicity in mouse assessed as inability to maintain equilibrium on rotarod at 30 mg/kg, ip after 4 hrs by rotarod test; assay type: toxicity, organism-based; set-up: dose 30 mg/kg, route intraperitoneal; settings: in vivo; method in brief: as §3
Mus musculus [21] = assay: Anticonvulsant activity in mouse assessed as protection against maximal electric shock-induced seizures at 30 mg/kg, ip after 4 hrs; assay type: functional, organism-based; set-up: dose 30 mg/kg; method in brief: as §1
Mus musculus [22] = assay: Anticonvulsant activity against subcutaneous pentylenetetrazole-induced seizures in mouse at 100 mg/kg, ip after 0.5 hrs; assay type: functional, organism-based; set-up: dose 100 mg/kg; method in brief: as §2

Structure (SMILES): Nc1nnc(-c2cccc(Cl)c2Cl)c(N)n1
- Activity (N1E-115): 67%

Structure (SMILES): O=C1NC(=O)C(c2ccccc2)(c2ccccc2)N1 [PHENYTOIN]
- Ratio TD50/ED50 (Mus musculus [1]): 6.6
- TD50 [2]: > 500 mg/kg
- TD50 [3]: 34.5 mg/kg
- ED50 (Rattus norvegicus [4]): 32.2 mg/kg
- Ratio TD50/ED50 (Rattus norvegicus [5]): >22
- ED50 (Mus musculus [6]): 6.48 mg/kg
- Activity (N1E-115): 78%

Structure (SMILES): Cc1cccc(C)c1OCC(=O)N[C@H]1CCCC[C@H]1O
- Activity (Mus musculus [7]): inactive
- Activity (Mus musculus [8]): inactive
- Activity (Mus musculus [9]): Active
- Activity (Mus musculus [10]): inactive
- Activity (Mus musculus [11]): Active
- Activity (Mus musculus [12]): Non-toxic
- Activity (Mus musculus [13]): Non-toxic
- Activity (Mus musculus [14]): inactive
- Activity (Mus musculus [15]): Non-toxic
- Activity (Mus musculus [16]): inactive
- Activity (Mus musculus [17]): inactive
- Activity (Mus musculus [18]): inactive
- Activity (Mus musculus [19]): Non-toxic
- Activity (Mus musculus [20]): Non-toxic
- Activity (Mus musculus [21]): inactive
- Activity (Mus musculus [22]): inactive

Reference: ChEMBL document CHEMBL1921792, “Synthesis and anticonvulsant activity of trans- and cis-2-(2,6-dimethylphenoxy)-N-(2- or 4-hydroxycyclohexyl)acetamides and their amine analogs” (Bioorg Med Chem, 2011)
